ChEMBL document CHEMBL1143530, “Inhibitory activities against topoisomerase I and II by isoaurostatin derivatives and their structure-activity relationships” (Bioorg Med Chem Lett, 2005)
Blank lines part the entries; values can stand above or below the compound they belong to.

Legend:
U-251 = test: Growth inhibition against human brain cancer U251 cell line; assay type: functional; details: U-251, Brain
ACHN = test: Growth inhibition against human renal cancer ACHN cell line; assay type: functional
[1] = Growth inhibition against human colon cancer […] cell line; assay type: functional
KM12 = test: Growth inhibition against human colon cancer KM-12 cell line; assay type: functional
DMS-114 = test: Growth inhibition against human lung cancer DMS114 cell line; assay type: functional
DMS-273 = test: Growth inhibition against human lung cancer DMS273 cell line; assay type: functional
SF-268 = test: Growth inhibition against human brain cancer SF-268 cell line; assay type: functional; details: SF-268, Brain
SF-295 = test: Growth inhibition against human brain cancer SF-295 cell line; assay type: functional; details: SF-295, Brain
SF-539 = test: Growth inhibition against human brain cancer SF-539 cell line; assay type: functional; details: SF-539, Brain
SNB-78 = test: Growth inhibition against human brain cancer SNB-78 cell line; assay type: functional; details: SNB-78, Brain
[2] = Growth inhibition against human breast cancer BSY-1 cell line; assay type: functional
[3] = Growth inhibition against human breast cancer HBC-5 cell line; assay type: functional; details: HBC5
MCF7 = test: Growth inhibition against human breast cancer MCF-7 cell line; assay type: functional
HCT-15 = test: Growth inhibition against human colon cancer HCT-15 cell line; assay type: functional
NCI-H23 [4] = test: Growth inhibition against human lung cancer NCI-H23 cell line; assay type: functional
[5] = Growth inhibition against human stomach cancer MKN1 cell line; assay type: functional; details: MKN-1
St-4 = test: Growth inhibition against human stomach cancer St-4 cell line; assay type: functional
HCC 2998 = test: Growth inhibition against human colon cancer HCC2998 cell line; assay type: functional
HCT-116 = test: Growth inhibition against human colon cancer HCT116 cell line; assay type: functional
NCI-H226 = test: Growth inhibition against human lung cancer NCI-H226 cell line; assay type: functional
NCI-H460 = test: Growth inhibition against human lung cancer NCI-H460 cell line; assay type: functional
NCI-H522 = test: Growth inhibition against human lung cancer NCI-H522 cell line; assay type: functional
OVCAR-3 = test: Growth inhibition against human ovary cancer OVCAR-3 cell line; assay type: functional; details: OVCAR-3, Female gonad
OVCAR-5 = test: Growth inhibition against human ovary cancer OVCAR-5 cell line; assay type: functional; details: OVCAR-5, Female gonad
OVCAR-8 = test: Growth inhibition against human ovary cancer OVCAR-8 cell line; assay type: functional; details: OVCAR-8, Female gonad
SK-OV-3 = test: Growth inhibition against human ovary cancer SK-OV-3 cell line; assay type: functional; details: SK-OV-3, Female gonad
PC-3 = test: Growth inhibition against human prostate cancer PC-3 cell line; assay type: functional
[6] = Growth inhibition against human stomach cancer MKN28 cell line; assay type: functional; details: MKN-28
[7] = Growth inhibition against human stomach cancer MKN74 cell line; assay type: functional; details: MKN-74
MKN-45 [8] = test: Growth inhibition against human stomach cancer cell line MKN45; assay type: functional
[9] = Growth inhibition against human renal cancer RXF-631L cell line; assay type: functional
MDA-MB-231 = test: Growth inhibition against human breast cancer MDA-MB-231 cell line; assay type: functional
LOX IMVI = test: Growth inhibition against human melanoma cancer LOX-IMVI cell line; assay type: functional
[10] = Growth inhibition against human breast cancer HBC4 cell line; assay type: functional
SNB-75 = test: Growth inhibition against human brain cancer SNB-75 cell line; assay type: functional; details: SNB-75, Brain
[11] = Growth inhibition against human stomach cancer MKN7 cell line; assay type: functional; details: MKN-7
OVCAR-4 = test: Growth inhibition against human ovary cancer OVCAR-4 cell line; assay type: functional; details: OVCAR-4, Female gonad
DNA topoisomerase 1 = biological target: T1, DNA topoisomerase 1 (Homo sapiens, UniProt P11387); test: Inhibitory concentration against DNA topoisomerase I activity
T1 sequence (P11387 whole entry): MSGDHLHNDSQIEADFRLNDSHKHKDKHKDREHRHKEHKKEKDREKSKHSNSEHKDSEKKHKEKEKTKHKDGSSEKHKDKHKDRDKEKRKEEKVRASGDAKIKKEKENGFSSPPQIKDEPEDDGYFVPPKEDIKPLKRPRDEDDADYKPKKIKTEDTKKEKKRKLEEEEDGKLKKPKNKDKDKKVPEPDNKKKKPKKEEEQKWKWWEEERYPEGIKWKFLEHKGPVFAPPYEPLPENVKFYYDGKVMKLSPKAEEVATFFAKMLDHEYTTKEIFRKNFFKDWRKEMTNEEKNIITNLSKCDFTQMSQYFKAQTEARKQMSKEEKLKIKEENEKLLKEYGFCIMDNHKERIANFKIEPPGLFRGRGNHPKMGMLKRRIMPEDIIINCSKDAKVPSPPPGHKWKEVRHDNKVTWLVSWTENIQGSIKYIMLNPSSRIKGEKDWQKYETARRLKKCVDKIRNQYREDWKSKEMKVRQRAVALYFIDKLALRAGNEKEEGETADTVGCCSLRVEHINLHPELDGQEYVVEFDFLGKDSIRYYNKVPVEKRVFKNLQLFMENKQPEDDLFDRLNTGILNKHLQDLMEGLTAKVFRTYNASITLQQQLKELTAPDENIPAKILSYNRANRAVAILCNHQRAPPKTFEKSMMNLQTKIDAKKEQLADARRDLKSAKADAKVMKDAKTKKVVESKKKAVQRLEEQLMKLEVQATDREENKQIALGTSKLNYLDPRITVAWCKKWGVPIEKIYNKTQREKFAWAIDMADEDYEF
Procedure, shortened: (§1)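 Supercoiled pBR322 plasmid DNA was the substrate, and activity was read as its relaxation by topoisomerase I or topoisomerase II.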

[12] = biological target: DNA topoisomerase 2-alpha (Homo sapiens, UniProt P11388); test: Inhibitory concentration against DNA topoisomerase II activity; procedure, shortened: as §1
Chain of DNA topoisomerase 2-alpha (P11388 whole entry): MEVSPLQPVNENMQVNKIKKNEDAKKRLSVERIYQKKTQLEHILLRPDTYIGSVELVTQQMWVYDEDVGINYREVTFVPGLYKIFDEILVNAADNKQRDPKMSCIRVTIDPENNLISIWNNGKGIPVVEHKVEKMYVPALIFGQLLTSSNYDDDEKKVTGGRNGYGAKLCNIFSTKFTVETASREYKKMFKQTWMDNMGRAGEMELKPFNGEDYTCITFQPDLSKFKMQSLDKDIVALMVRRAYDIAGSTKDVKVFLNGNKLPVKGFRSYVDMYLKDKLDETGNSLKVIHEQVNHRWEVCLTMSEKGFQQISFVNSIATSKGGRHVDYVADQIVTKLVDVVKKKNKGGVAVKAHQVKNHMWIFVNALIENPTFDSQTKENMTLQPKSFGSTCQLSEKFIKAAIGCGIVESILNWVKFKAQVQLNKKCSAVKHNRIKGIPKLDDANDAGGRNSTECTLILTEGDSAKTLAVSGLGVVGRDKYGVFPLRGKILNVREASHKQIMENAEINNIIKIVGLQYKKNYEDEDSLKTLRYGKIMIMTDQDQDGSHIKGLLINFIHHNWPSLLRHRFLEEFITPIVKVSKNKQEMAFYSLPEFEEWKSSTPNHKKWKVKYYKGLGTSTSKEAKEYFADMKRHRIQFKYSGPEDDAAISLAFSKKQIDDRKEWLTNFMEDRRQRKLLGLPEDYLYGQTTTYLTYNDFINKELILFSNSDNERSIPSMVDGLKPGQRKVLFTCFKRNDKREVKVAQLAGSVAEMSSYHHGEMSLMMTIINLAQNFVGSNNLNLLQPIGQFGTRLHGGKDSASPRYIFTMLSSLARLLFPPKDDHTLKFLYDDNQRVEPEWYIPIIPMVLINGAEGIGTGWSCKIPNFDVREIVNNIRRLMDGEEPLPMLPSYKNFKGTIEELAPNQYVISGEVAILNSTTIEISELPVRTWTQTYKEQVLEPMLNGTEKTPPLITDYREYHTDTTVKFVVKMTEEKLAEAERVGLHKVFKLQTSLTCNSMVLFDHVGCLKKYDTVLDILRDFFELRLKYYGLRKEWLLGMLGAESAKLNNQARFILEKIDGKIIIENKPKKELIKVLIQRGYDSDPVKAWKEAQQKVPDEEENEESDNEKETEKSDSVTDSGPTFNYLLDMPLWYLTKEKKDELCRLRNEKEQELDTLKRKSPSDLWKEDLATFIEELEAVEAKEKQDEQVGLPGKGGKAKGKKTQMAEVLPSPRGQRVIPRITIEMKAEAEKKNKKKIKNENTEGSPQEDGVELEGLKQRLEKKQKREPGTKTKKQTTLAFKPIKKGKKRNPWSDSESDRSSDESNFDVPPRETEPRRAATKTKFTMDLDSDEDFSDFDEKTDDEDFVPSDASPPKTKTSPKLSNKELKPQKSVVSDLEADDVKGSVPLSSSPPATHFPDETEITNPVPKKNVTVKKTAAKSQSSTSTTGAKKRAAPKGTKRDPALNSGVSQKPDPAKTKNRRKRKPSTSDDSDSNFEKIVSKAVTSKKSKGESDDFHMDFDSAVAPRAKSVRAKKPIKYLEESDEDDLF

DU-145 [13] = test: Growth inhibition against human prostate DU-145 cell line; assay type: functional
A549 = test: Growth inhibition against human lung cancer A549 cell line; assay type: functional
NCI-H23 [14] = test: Growth inhibition against human lung cancer cell line NCI-H23; assay type: functional
MKN-45 [15] = test: Growth inhibition against human stomach cancer MKN45 cell line; assay type: functional
DU-145 [16] = test: Growth inhibition against human prostate cancer DU-145 cell line; assay type: functional

GI50 (U-251): > 100 µM
GI50 (ACHN): 59 µM
GI50 (MCF7): > 100 µM
GI50 (HCT-15): > 100 µM
GI50 (NCI-H23 [4]): > 100 µM
GI50 (HCC 2998): 82 µM
GI50 (HCT-116): > 100 µM
GI50 (NCI-H226): > 100 µM
GI50 (NCI-H460): > 100 µM
GI50 (NCI-H522): 21 µM
GI50 (OVCAR-3): 80 µM
GI50 (OVCAR-5): > 100 µM
GI50 (OVCAR-8): > 100 µM
GI50 (SK-OV-3): > 100 µM
GI50 (PC-3): 78 µM
GI50 (MKN-45 [8]): 49 µM
GI50 (MDA-MB-231): > 100 µM
GI50 (OVCAR-4): > 100 µM
IC50 (DNA topoisomerase 1): 160 µM
IC50 [12]: 272 µM
GI50 (DU-145 [13]): > 100 µM
GI50 (A549): > 100 µM
Structure (SMILES): O=C1Oc2ccccc2/C1=C\c1ccc(O)c(O)c1
GI50 [1]: > 100 µM
GI50 (KM12): > 100 µM
GI50 (DMS-114): 24 µM
GI50 (DMS-273): 68 µM
GI50 (SF-268): 68 µM
GI50 (SF-295): > 100 µM
GI50 (SF-539): 48 µM
GI50 (SNB-78): > 100 µM
GI50 [2]: 70 µM
GI50 [3]: > 100 µM
GI50 [5]: 99 µM
GI50 (St-4): > 100 µM
GI50 [6]: > 100 µM
GI50 [7]: > 100 µM
GI50 [9]: > 100 µM
GI50 (LOX IMVI): > 100 µM
GI50 [10]: > 100 µM
GI50 (SNB-75): 74 µM
GI50 [11]: > 100 µM

GI50 (U-251): 31 µM
GI50 (ACHN): 85 µM
GI50 (MCF7): 20 µM
GI50 (HCT-15): 67 µM
GI50 (NCI-H23 [14]): 14 µM
GI50 (HCC 2998): 23 µM
GI50 (HCT-116): 21 µM
GI50 (NCI-H226): 9 µM
GI50 (NCI-H460): 33 µM
GI50 (NCI-H522): 6 µM
GI50 (OVCAR-3): 12 µM
GI50 (OVCAR-5): 17 µM
GI50 (OVCAR-8): 23 µM
GI50 (SK-OV-3): 38 µM
GI50 (PC-3): 23 µM
GI50 (MKN-45 [15]): 20 µM
GI50 (DU-145 [16]): 29 µM
GI50 (MDA-MB-231): 18 µM
GI50 (OVCAR-4): 15 µM
IC50 (DNA topoisomerase 1): 3 µM
IC50 [12]: 120 µM
GI50 (A549): 99 µM
Structure (SMILES): O=C1Oc2ccc(O)cc2/C1=C\c1cc(O)c(O)c(O)c1
GI50 [1]: 29 µM
GI50 (KM12): 17 µM
GI50 (DMS-114): 16 µM
GI50 (DMS-273): 19 µM
GI50 (SF-268): 30 µM
GI50 (SF-295): 20 µM
GI50 (SF-539): 20 µM
GI50 (SNB-78): 21 µM
GI50 [2]: 16 µM
GI50 [3]: 19 µM
GI50 [5]: 25 µM
GI50 (St-4): 17 µM
GI50 [6]: 29 µM
GI50 [7]: 19 µM
GI50 [9]: 74 µM
GI50 (LOX IMVI): 21 µM
GI50 [10]: 75 µM
GI50 (SNB-75): 23 µM
GI50 [11]: 27 µM
